For experiment [1], the species on record is Homo sapiens. Briefly: Anti-adipogenic activity in human differentiated MSC assessed as reduction in lipid accumulation at 5 to 20 uM after 20 mins by Oil Red O staining based microscopic method. It counts as functional. In a few lines:
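C3H10T1/2 or hMSC adipocytes differentiated alongside 5, 10 or 20 µM compound in differentiation media, stained with Oil red O. Images taken by bright-field microscopy at 10x and 20x, representative of three independent experiments.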

Experiment [2] is filed under the species Mus musculus. Briefly: Activation of Wnt3a/beta-catenin in differentiated mouse 3T3L1 cells assessed as upregulation of phosphorylated LRP6 expression at 20 uM after 16 to 24 hrs by Western blot analysis. In a few lines:
(§1)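 3T3-L1 preadipocytes grown to confluence in high-glucose DMEM/10% FBS, then given differentiation media (0.5 mM IBMX, 5 µg/ml insulin, 250 nM dexamethasone) with or without 20 µM compound. Protein isolated at set time points, lysed with protease/phosphatase inhibitors, BCA-quantified, resolved by 8–12% SDS-PAGE, immunoblotted with ECL detection. β-actin loading control, densitometry normalized to actin, n=3.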
(A western blot detects proteins with antibodies after separation by electrophoresis.)

The subject of experiment [3] is Syrian golden hamster. Briefly: Induction of reverse cholestrol transport in high fat diet-induced dyslipidemia Syrian Golden hamster model assessed as increase in LCAT mRNA expression in liver at 100 mg/kg, po administered for 1 week by qRT-PCR analysis. The format is functional, organism-based. The settings on record: Mesocricetus auratus. For orientation: In qPCR the cycle at which signal appears reflects the starting amount.

Experiment [4] is filed under the species Mus musculus. Nature of the experiment: Activation of Wnt3a/beta-catenin in differentiated mouse 3T3L1 cells assessed as upregulation of phosphorylated beta-catenin expression at 20 uM after 16 to 24 hrs by Western blot analysis. In a few lines: as §1
The test system of experiment [5] is Syrian golden hamster. Nature of the experiment: Anti-adipogenic activity in high fat diet-induced dyslipidemia Syrian Golden hamster model assessed as increase in beta-catenin levels in eWAT at 100 mg/kg, po administered for 1 week by Western blot analysis. The format is functional, organism-based. The settings on record: Mesocricetus auratus. In short, it runs like this:
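Male Syrian golden hamsters (8–10 wk, 100–120 g) fed 45% kcal HFD for 4 days, then dosed orally at 100 mg/kg in 0.5% NaCMC for one week, n=4 per group. Fenofibrate 100 mg/kg p.o. used as positive control. Epididymal WAT proteins Western blotted, three independent experiments.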

The species entered for experiment [6] is Mus musculus. Nature of the experiment: Activation of Wnt3a/beta-catenin in mouse 3T3L1 cells assessed as down-regulation of cyclinD1 expression at 20 uM after 16 to 24 hrs in presence of FH353 by Western blot analysis. The format is cell-based. In a few lines:
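Confluent 3T3-L1 cells given differentiation media (IBMX/insulin/dexamethasone) with 20 µM compound, with or without the β-catenin/TCF inhibitor FH353 (10 µM). Proteins isolated at 16 and 24 h and Western blotted after SDS-PAGE and nitrocellulose transfer. Blocking in 5% milk/TBS-T, primary antibody overnight at 4 °C, chemiluminescent detection, β-actin control, three independent experiments.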

In experiment [7] the test system is 3T3-L1. Briefly: Anti-adipogenic activity in mouse 3T3L1 pre-adipocytes in differentiation media assessed as reduction in lipid accumulation at 20 uM after 20 mins in presence of beta-catenin/TCF complex inhibitor FH353 by Oil Red O absorbance method. It counts as functional, cell-based. In short, it runs like this: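 3T3-L1 cells differentiated with 20 µM compound with or without FH353 (10 µM) in differentiation media. Oil red O extracted and absorbance read at 492 nm, n=3, mean ± SD, Student t test.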

Structures are written as SMILES. Calls of active or inactive are those of the source. The rule behind the calls is not given here.

Turning to `Cc1ccc(S(=O)(=O)N(Cc2cn(Cc3cccc(F)c3F)nn2)Cc2cn(S(=O)(=O)c3ccc(C)cc3)c3ccccc23)cc1`, the result in experiment [1], in experiment [2], in experiment [3], in experiment [4] and in experiment [5] was Active. The outcome in experiment [6] and in experiment [7] was inactive.

The record behind these values is ChEMBL document CHEMBL4138193, “Novel indole and triazole based hybrid molecules exhibit potent anti-adipogenic and antidyslipidemic activity by activating Wnt3a/β-catenin pathway” (Eur J Med Chem, 2018).
